# From ChEMBL document CHEMBL4689842, “EUbOPEN Chemogenomics Library wave 1” (2021)
# Legend:
# U2OS = assay: Multiplex assay against U2OS; format: toxicity, cell-based; conditions: human
# Procedure, shortened: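 With compound added, live cells were imaged on a CQ1 microscope at 37°C and 5% CO2; staining with Hoechst33342, BioTracker Green Microtubule Cytoskeleton Dye, MitoTracker Red and Annexin V Alexa Fluor 680 had been done at seeding. The CellPathfinder machine-learning gating scheme split cells into Hoechst high-intensity objects or normal cells, normal cells into healthy, pyknosed or fragmented nuclei, and pyknosed cells into mitotic or apoptotic. The tubulin, mitochondrial-mass and membrane-permeability phenotypes are per cents of healthy-nucleus cells.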
# Fibroblast = assay: Incucyte cell viability with human fibroblast; format: toxicity, cell-based; conditions: 10 µM, compound concentration 10 uM; also: filed as whole numbers so only -1 and 0 and 1 occur
# [1] = 12 h, 1 µM, compound concentration 1 uM, replicate 1
# [2] = 12 h, 1 µM, compound concentration 1 uM, replicate 2
# [3] = 12 h, 10 µM, compound concentration 10 uM, replicate 1
# [4] = 12 h, 10 µM, compound concentration 10 uM, replicate 2
# [5] = 24 h, 1 µM, compound concentration 1 uM, replicate 1
# [6] = 24 h, 1 µM, compound concentration 1 uM, replicate 2
# [7] = 24 h, 10 µM, compound concentration 10 uM, replicate 1
# [8] = 24 h, 10 µM, compound concentration 10 uM, replicate 2
# [9] = 48 h, 1 µM, compound concentration 1 uM, replicate 1
# [10] = 48 h, 1 µM, compound concentration 1 uM, replicate 2
# [11] = 48 h, 10 µM, compound concentration 10 uM, replicate 1
# [12] = 48 h, 10 µM, compound concentration 10 uM, replicate 2
structure (smiles),measurement,setting,value
CCCCN(CC)c1nc(C)nc2c1c(C)cn2-c1c(C)cc(C)cc1C.Cl,Population Apoptotic (%),U2OS; [1],33%
same,Population Healthy Nuclei (%),U2OS; [1],76%
same,Population Hoechst High Intensity Objects (%),U2OS; [1],8%
same,Population Membrane Permeable-Phenotype (%),U2OS; [1],3%
same,Population Mitochondria Different-Phenotype (%),U2OS; [1],7%
same,Population Mitotic Cells (%),U2OS; [1],66%
same,Population Normal (%),U2OS; [1],91%
same,Population Tubulin-Different-Phenotype (%),U2OS; [1],6%
same,Total Cell Count,U2OS; [1],135
same,Population Apoptotic (%),U2OS; [2],55%
same,Population Fragmented Nuclei (%),U2OS; [2],13%
same,Population Healthy Nuclei (%),U2OS; [2],77%
same,Population Hoechst High Intensity Objects (%),U2OS; [2],3%
same,Population Membrane Permeable-Phenotype (%),U2OS; [2],5%
same,Population Mitochondria Different-Phenotype (%),U2OS; [2],8%
same,Population Mitotic Cells (%),U2OS; [2],44%
same,Population Normal (%),U2OS; [2],96%
same,Population Pyknosed Nuclei (%),U2OS; [2],9%
same,Population Tubulin-Different-Phenotype (%),U2OS; [2],14%
same,Total Cell Count,U2OS; [2],95
same,Population Apoptotic (%),U2OS; [3],65%
same,Population Fragmented Nuclei (%),U2OS; [3],17%
same,Population Healthy Nuclei (%),U2OS; [3],67%
same,Population Hoechst High Intensity Objects (%),U2OS; [3],7%
same,Population Membrane Permeable-Phenotype (%),U2OS; [3],2%
same,Population Mitochondria Different-Phenotype (%),U2OS; [3],51%
same,Population Mitotic Cells (%),U2OS; [3],35%
same,Population Normal (%),U2OS; [3],92%
same,Population Pyknosed Nuclei (%),U2OS; [3],14%
same,Population Tubulin-Different-Phenotype (%),U2OS; [3],37%
same,Total Cell Count,U2OS; [3],145
same,Population Apoptotic (%),U2OS; [4],20%
same,Population Fragmented Nuclei (%),U2OS; [4],9%
same,Population Healthy Nuclei (%),U2OS; [4],83%
same,Population Hoechst High Intensity Objects (%),U2OS; [4],6%
same,Population Membrane Permeable-Phenotype (%),U2OS; [4],4%
same,Population Mitochondria Different-Phenotype (%),U2OS; [4],55%
same,Population Mitotic Cells (%),U2OS; [4],80%
same,Population Normal (%),U2OS; [4],93%
same,Population Pyknosed Nuclei (%),U2OS; [4],6%
same,Population Tubulin-Different-Phenotype (%),U2OS; [4],19%
same,Total Cell Count,U2OS; [4],78
same,Population Apoptotic (%),U2OS; [5],27%
same,Population Fragmented Nuclei (%),U2OS; [5],7%
same,Population Healthy Nuclei (%),U2OS; [5],85%
same,Population Mitochondria Different-Phenotype (%),U2OS; [5],8%
same,Population Mitotic Cells (%),U2OS; [5],72%
same,Population Pyknosed Nuclei (%),U2OS; [5],7%
same,Population Tubulin-Different-Phenotype (%),U2OS; [5],9%
same,Total Cell Count,U2OS; [5],162
same,Population Apoptotic (%),U2OS; [6],29%
same,Population Fragmented Nuclei (%),U2OS; [6],13%
same,Population Healthy Nuclei (%),U2OS; [6],70%
same,Population Hoechst High Intensity Objects (%),U2OS; [6],5%
same,Population Membrane Permeable-Phenotype (%),U2OS; [6],3%
same,Population Mitochondria Different-Phenotype (%),U2OS; [6],6%
same,Population Mitotic Cells (%),U2OS; [6],70%
same,Population Normal (%),U2OS; [6],94%
same,Population Pyknosed Nuclei (%),U2OS; [6],15%
same,Population Tubulin-Different-Phenotype (%),U2OS; [6],7%
same,Total Cell Count,U2OS; [6],116
same,Population Apoptotic (%),U2OS; [7],68%
same,Population Fragmented Nuclei (%),U2OS; [7],19%
same,Population Healthy Nuclei (%),U2OS; [7],62%
same,Population Hoechst High Intensity Objects (%),U2OS; [7],5%
same,Population Membrane Permeable-Phenotype (%),U2OS; [7],2%
same,Population Mitochondria Different-Phenotype (%),U2OS; [7],48%
same,Population Mitotic Cells (%),U2OS; [7],32%
same,Population Normal (%),U2OS; [7],94%
same,Population Pyknosed Nuclei (%),U2OS; [7],17%
same,Population Tubulin-Different-Phenotype (%),U2OS; [7],26%
same,Total Cell Count,U2OS; [7],152
same,Population Apoptotic (%),U2OS; [8],25%
same,Population Fragmented Nuclei (%),U2OS; [8],8%
same,Population Healthy Nuclei (%),U2OS; [8],80%
same,Population Hoechst High Intensity Objects (%),U2OS; [8],4%
same,Population Membrane Permeable-Phenotype (%),U2OS; [8],3%
same,Population Mitochondria Different-Phenotype (%),U2OS; [8],54%
same,Population Mitotic Cells (%),U2OS; [8],75%
same,Population Normal (%),U2OS; [8],95%
same,Population Pyknosed Nuclei (%),U2OS; [8],11%
same,Population Tubulin-Different-Phenotype (%),U2OS; [8],21%
same,Total Cell Count,U2OS; [8],74
same,Population Apoptotic (%),U2OS; [9],27%
same,Population Fragmented Nuclei (%),U2OS; [9],5%
same,Population Healthy Nuclei (%),U2OS; [9],86%
same,Population Hoechst High Intensity Objects (%),U2OS; [9],3%
same,Population Membrane Permeable-Phenotype (%),U2OS; [9],0%
same,Population Mitochondria Different-Phenotype (%),U2OS; [9],10%
same,Population Mitotic Cells (%),U2OS; [9],72%
same,Population Normal (%),U2OS; [9],96%
same,Population Pyknosed Nuclei (%),U2OS; [9],7%
same,Population Tubulin-Different-Phenotype (%),U2OS; [9],7%
same,Total Cell Count,U2OS; [9],253
same,Population Apoptotic (%),U2OS; [10],28%
same,Population Fragmented Nuclei (%),U2OS; [10],8%
same,Population Healthy Nuclei (%),U2OS; [10],82%
same,Population Hoechst High Intensity Objects (%),U2OS; [10],1%
same,Population Membrane Permeable-Phenotype (%),U2OS; [10],8%
same,Population Mitochondria Different-Phenotype (%),U2OS; [10],14%
same,Population Mitotic Cells (%),U2OS; [10],71%
same,Population Normal (%),U2OS; [10],98%
same,Population Pyknosed Nuclei (%),U2OS; [10],8%
same,Population Tubulin-Different-Phenotype (%),U2OS; [10],13%
same,Total Cell Count,U2OS; [10],170
same,Population Apoptotic (%),U2OS; [11],39%
same,Population Fragmented Nuclei (%),U2OS; [11],18%
same,Population Healthy Nuclei (%),U2OS; [11],68%
same,Population Hoechst High Intensity Objects (%),U2OS; [11],6%
same,Population Membrane Permeable-Phenotype (%),U2OS; [11],4%
same,Population Mitochondria Different-Phenotype (%),U2OS; [11],30%
same,Population Mitotic Cells (%),U2OS; [11],60%
same,Population Normal (%),U2OS; [11],93%
same,Population Pyknosed Nuclei (%),U2OS; [11],12%
same,Population Tubulin-Different-Phenotype (%),U2OS; [11],26%
same,Total Cell Count,U2OS; [11],192
same,Population Apoptotic (%),U2OS; [12],38%
same,Population Fragmented Nuclei (%),U2OS; [12],9%
same,Population Healthy Nuclei (%),U2OS; [12],71%
same,Population Hoechst High Intensity Objects (%),U2OS; [12],5%
same,Population Membrane Permeable-Phenotype (%),U2OS; [12],6%
same,Population Mitochondria Different-Phenotype (%),U2OS; [12],38%
same,Population Mitotic Cells (%),U2OS; [12],61%
same,Population Normal (%),U2OS; [12],94%
same,Population Pyknosed Nuclei (%),U2OS; [12],18%
same,Population Tubulin-Different-Phenotype (%),U2OS; [12],12%
same,Total Cell Count,U2OS; [12],119
same,Growth Rate,"Fibroblast; 0 h, replicate number 1, timepoint 0 hours",1
same,Growth Rate,"Fibroblast; 6 h, replicate number 1, timepoint 6 hours",0
same,Growth Rate,"Fibroblast; 12 h, replicate number 1, timepoint 12 hours",0
same,Growth Rate,"Fibroblast; 18 h, replicate number 1, timepoint 18 hours",0
same,Growth Rate,"Fibroblast; 24 h, replicate number 1, timepoint 24 hours",0
